Results on twelve compounds are retold here after ChEMBL document CHEMBL1140421, “Kynurenamines as neural nitric oxide synthase inhibitors” (J Med Chem, 2005).

Assay [1] addresses Kynurenine 3-monooxygenase (Rattus norvegicus) (UniProt O88867). As to the kind of experiment: Percent activity of rat striatal kynurenine 3-hydroxylase (KYN3OH) activity at 1 mM by quantifying 3-hydroxykynurenine production.
Assay [2] addresses Nitric oxide synthase 1 (Rattus norvegicus) (UniProt P29476). As to the kind of experiment: Percentage inhibition of rat striatal neural nitric oxide synthase (nNOS) activity at 1 mM by quantifying L-[3H]citrulline production. In outline:
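Striatal homogenate was made in pH 7.6 Tris buffer with DTT and protease inhibitors, then spun 1000g for 5 min. Supernatant was incubated with 25 mM Tris, 1 mM DTT, 30 μM H4-biopterin, 10 μM FAD, 0.1 mM CaCl2, 10 μM L-arginine plus 50 nM L-[3H]-arginine, 0.75 mM NADPH and compound at 1 mM final in DMSO, 37 °C, 30 min. L-[3H]-citrulline separated on Dowex-50W and counted. NADPH-free blank subtracted. Three experiments in triplicate.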

Sequence of Kynurenine 3-monooxygenase (Rattus norvegicus) (O88867 whole entry, looked up): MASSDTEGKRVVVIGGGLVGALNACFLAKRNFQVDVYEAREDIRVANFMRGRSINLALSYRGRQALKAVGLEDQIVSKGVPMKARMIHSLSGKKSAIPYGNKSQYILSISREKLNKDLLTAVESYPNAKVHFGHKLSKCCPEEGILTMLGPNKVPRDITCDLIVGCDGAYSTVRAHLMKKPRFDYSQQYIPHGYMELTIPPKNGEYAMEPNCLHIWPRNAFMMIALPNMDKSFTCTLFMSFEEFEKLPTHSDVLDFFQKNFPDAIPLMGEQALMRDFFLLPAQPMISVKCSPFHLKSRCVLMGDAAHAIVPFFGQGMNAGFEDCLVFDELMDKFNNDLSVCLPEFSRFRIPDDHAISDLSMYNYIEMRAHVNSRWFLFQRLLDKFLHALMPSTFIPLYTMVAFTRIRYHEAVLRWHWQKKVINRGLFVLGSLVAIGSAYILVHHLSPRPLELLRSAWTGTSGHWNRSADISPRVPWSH
Sequence of Nitric oxide synthase 1 (Rattus norvegicus) (P29476 whole entry): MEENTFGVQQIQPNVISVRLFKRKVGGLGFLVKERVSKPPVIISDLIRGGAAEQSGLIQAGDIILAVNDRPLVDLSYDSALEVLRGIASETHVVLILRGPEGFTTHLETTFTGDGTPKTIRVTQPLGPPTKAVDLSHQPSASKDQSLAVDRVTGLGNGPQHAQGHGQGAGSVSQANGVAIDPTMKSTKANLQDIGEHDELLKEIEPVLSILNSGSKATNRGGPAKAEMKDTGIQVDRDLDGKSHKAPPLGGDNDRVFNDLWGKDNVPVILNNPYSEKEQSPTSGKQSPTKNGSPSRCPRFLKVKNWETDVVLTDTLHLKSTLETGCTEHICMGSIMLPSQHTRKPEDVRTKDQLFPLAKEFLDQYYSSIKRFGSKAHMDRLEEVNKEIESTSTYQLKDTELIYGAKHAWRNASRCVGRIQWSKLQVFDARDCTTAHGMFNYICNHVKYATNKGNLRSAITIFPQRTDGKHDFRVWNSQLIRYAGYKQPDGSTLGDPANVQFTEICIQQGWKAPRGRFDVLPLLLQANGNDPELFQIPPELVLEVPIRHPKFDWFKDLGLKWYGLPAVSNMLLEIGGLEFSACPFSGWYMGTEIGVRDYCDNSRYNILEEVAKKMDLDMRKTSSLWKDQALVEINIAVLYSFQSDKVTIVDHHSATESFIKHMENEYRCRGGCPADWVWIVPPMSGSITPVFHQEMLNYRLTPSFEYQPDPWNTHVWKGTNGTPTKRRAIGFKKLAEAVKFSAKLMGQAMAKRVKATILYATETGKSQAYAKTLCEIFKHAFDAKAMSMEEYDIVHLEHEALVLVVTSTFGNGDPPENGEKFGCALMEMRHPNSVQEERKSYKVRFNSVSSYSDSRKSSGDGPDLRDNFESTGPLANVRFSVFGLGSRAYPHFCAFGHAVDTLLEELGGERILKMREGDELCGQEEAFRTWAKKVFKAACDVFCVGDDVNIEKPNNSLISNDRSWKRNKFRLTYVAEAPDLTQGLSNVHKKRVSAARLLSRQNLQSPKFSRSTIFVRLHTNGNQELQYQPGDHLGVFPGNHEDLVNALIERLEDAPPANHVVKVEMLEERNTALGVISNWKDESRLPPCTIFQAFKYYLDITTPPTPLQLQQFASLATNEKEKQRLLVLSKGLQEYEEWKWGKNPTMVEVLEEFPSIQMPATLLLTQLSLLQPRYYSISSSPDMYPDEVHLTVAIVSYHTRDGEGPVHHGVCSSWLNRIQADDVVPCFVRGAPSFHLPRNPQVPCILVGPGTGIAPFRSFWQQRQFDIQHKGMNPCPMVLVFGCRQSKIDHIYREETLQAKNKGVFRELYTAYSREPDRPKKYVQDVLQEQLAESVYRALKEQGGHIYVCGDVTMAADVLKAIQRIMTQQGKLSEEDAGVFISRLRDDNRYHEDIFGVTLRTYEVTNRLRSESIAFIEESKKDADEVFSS

On to `COc1ccc(N)c(C(=O)CCNC(C)=O)c1`, for which the % activity in assay [1] turned out to be 102%. This compound came in with an inhibition in assay [2] of 65.4%. Take `COc1ccc(N)c(C(=O)CCNC(=O)C2CCCCC2)c1`: in assay [1], the % activity amounted to 99.6%. The same compound gave an inhibition in assay [2] of 48.2%. For `COc1ccc(N)c(C(=O)CCNC(=O)C2CCC2)c1`, in that order: 92.2% and 33.7%. As to `Nc1ccc(Cl)cc1C(=O)CCNC(=O)c1ccccc1`, the inhibition in assay [2] came out at 21.7%.

The compound `CCCC(=O)NCCC(=O)c1cc(OC)ccc1N` gave an inhibition in assay [2] of 42.8%. With `CCCCC(=O)NCCC(=O)c1cc(OC)ccc1N`, the % activity in assay [1] is 97.2%. For the same compound, the inhibition in assay [2] came to 39.6%. As for `Nc1ccc(Cl)cc1C(=O)CCNC(=O)C1CC1`, the inhibition in assay [2] stood at 23.3%. In the case of `COc1ccc(N)c(C(=O)CCNC(=O)c2ccccc2)c1`, in assay [1], the % activity was 97.2%. The compound further displayed an inhibition in assay [2] of 46.5%. The corresponding values for `CCC(=O)NCCC(=O)c1cc(OC)ccc1N` are 99.4% and 50.9%. `CC(=O)NCCC(=O)c1cc(Cl)ccc1N` displayed an inhibition in assay [2] of 31.7%.

Take `COc1ccc(N)c(C(=O)CCNC(=O)C2CCCC2)c1`: in assay [1], the % activity is 96.3%. The same compound yielded an inhibition in assay [2] of 45%. Consider `COc1ccc(N)c(C(=O)CCNC(=O)C2CC2)c1`, for which the % activity in assay [1] was determined as 99.9%. In assay [2], this compound showed an inhibition of 40.4%.

Broadly, the inhibition is the change of the read-out against control, counted positive when it falls. Read a high inhibition as a response far below the control.
